Measured values from ChEMBL document CHEMBL4043093, “2-Oxo-3, 4-dihydropyrimido[4, 5-d]pyrimidinyl derivatives as new irreversible pan fibroblast growth factor receptor (FGFR) inhibitors” (Eur J Med Chem, 2017).

Tests used:
[1] = system: Tyrosine-protein kinase ABL1 (Homo sapiens), P00519 [Y253F]; assay: Inhibition of human phosphorylated ABL1 Y253F mutant (S229 to K512 residues) expressed in HEK293 cells assessed as residual activity at 1000 nM after 30 mins by Kinomescan method relative to control; assay type: cell-based
Summary of the method: (§1)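 Single-point screen at a fixed 1 µM, run within a 456-kinase DiscoveRx KINOMEscan panel. Each kinase's read-out is Percent Control, i.e. signal relative to a control without compound. Hits were scored by a Percent Control < 35 cut-off, and an S(35) selectivity score was calculated across the non-mutant kinases.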

[2] = target: Serine/threonine-protein kinase BRSK1 (Homo sapiens) (UniProt Q8TDC3); assay: Inhibition of wild-type human partial length BRSK1 (M1 to E754 residues) expressed in Escherichia coli BL21 assessed as residual activity at 1000 nM after 30 mins by Kinomescan method relative to control
[3] = target: Calcium/calmodulin-dependent protein kinase type II subunit gamma (Homo sapiens) (UniProt Q13555); assay: Inhibition of wild-type human partial length CAMK2G (R9 to A303 residues) expressed in Escherichia coli BL21 assessed as residual activity at 1000 nM after 30 mins by Kinomescan method relative to control
Chain of Calcium/calmodulin-dependent protein kinase type II subunit gamma (Homo sapiens) (Q13555 whole entry, the tested form may be a part, canonical isoform): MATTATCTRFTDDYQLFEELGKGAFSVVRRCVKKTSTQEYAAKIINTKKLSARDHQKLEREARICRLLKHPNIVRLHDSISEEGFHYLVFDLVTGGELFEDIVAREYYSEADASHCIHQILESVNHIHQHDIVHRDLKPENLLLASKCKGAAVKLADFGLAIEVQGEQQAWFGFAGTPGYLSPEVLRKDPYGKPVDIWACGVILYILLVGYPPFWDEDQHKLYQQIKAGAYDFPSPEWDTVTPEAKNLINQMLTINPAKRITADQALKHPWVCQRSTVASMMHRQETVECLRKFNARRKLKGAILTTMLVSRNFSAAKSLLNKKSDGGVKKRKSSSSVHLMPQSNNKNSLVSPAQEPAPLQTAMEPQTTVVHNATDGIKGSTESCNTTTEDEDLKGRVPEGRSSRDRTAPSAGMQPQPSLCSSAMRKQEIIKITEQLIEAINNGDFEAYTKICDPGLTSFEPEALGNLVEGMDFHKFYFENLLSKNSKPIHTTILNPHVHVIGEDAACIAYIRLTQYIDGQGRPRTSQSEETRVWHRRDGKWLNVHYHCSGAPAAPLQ

[4] = target: Casein kinase I isoform alpha (Homo sapiens) (UniProt P48729); assay: Inhibition of wild-type human partial length CSNK1A1 (M1 to L450 residues) expressed in HEK293 cells assessed as residual activity at 1000 nM after 30 mins by Kinomescan method relative to control; assay type: cell-based
[5] = target: Casein kinase I isoform gamma-3 (Homo sapiens) (UniProt Q9Y6M4); assay: Inhibition of wild-type human full length CSNK1G3 (M1 to K447 residues) expressed in Escherichia coli BL21 assessed as residual activity at 1000 nM after 30 mins by Kinomescan method relative to control; summary of the method: as §1
Chain of Casein kinase I isoform gamma-3 (Homo sapiens) (Q9Y6M4 whole entry, looked up, the tested form may be a part, canonical isoform): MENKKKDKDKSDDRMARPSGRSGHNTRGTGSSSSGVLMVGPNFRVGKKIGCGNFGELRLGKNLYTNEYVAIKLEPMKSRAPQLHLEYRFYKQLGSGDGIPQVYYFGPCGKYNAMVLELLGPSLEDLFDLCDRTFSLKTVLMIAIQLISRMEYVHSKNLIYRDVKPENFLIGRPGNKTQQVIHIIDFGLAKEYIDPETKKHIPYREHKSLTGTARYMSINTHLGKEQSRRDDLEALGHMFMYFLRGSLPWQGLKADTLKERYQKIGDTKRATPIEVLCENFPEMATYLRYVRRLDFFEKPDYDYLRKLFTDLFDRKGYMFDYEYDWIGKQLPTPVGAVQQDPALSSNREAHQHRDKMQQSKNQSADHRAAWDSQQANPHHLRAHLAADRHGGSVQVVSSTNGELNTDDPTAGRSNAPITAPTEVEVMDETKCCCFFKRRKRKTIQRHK

[6] = target: Epithelial discoidin domain-containing receptor 1 (Homo sapiens) (UniProt Q08345); assay: Inhibition of wild-type human partial length DDR1 (R565 to V876 residues) expressed in Escherichia coli BL21 assessed as residual activity at 1000 nM after 30 mins by Kinomescan method relative to control
[7] = target: Serine/threonine-protein kinase 17A (Homo sapiens) (UniProt Q9UEE5); assay: Inhibition of wild-type human partial length DRAK1 (R32 to E363 residues) expressed in Escherichia coli BL21 assessed as residual activity at 1000 nM after 30 mins by Kinomescan method relative to control
[8] = system: Epidermal growth factor receptor (Homo sapiens), P00533 [UNDEFINED MUTATION]; assay: Inhibition of human partial length EGFR L747-E749del/A750P mutant expressed in Escherichia coli BL21 assessed as residual activity at 1000 nM after 30 mins by Kinomescan method relative to control
Summary of the method: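 KINOMEscan binding panel of 456 kinases, with the test compound at a single concentration of 1 µM. Read-out is Percent Control.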

[9] = target: Receptor tyrosine-protein kinase erbB-3 (Homo sapiens) (UniProt P21860); assay: Inhibition of wild-type human partial length ERBB3 (G684 to A987 residues) expressed in HEK293 cells assessed as residual activity at 1000 nM after 30 mins by Kinomescan method relative to control; assay type: cell-based
Chain of Receptor tyrosine-protein kinase erbB-3 (Homo sapiens) (P21860 whole entry, the tested form may be a part): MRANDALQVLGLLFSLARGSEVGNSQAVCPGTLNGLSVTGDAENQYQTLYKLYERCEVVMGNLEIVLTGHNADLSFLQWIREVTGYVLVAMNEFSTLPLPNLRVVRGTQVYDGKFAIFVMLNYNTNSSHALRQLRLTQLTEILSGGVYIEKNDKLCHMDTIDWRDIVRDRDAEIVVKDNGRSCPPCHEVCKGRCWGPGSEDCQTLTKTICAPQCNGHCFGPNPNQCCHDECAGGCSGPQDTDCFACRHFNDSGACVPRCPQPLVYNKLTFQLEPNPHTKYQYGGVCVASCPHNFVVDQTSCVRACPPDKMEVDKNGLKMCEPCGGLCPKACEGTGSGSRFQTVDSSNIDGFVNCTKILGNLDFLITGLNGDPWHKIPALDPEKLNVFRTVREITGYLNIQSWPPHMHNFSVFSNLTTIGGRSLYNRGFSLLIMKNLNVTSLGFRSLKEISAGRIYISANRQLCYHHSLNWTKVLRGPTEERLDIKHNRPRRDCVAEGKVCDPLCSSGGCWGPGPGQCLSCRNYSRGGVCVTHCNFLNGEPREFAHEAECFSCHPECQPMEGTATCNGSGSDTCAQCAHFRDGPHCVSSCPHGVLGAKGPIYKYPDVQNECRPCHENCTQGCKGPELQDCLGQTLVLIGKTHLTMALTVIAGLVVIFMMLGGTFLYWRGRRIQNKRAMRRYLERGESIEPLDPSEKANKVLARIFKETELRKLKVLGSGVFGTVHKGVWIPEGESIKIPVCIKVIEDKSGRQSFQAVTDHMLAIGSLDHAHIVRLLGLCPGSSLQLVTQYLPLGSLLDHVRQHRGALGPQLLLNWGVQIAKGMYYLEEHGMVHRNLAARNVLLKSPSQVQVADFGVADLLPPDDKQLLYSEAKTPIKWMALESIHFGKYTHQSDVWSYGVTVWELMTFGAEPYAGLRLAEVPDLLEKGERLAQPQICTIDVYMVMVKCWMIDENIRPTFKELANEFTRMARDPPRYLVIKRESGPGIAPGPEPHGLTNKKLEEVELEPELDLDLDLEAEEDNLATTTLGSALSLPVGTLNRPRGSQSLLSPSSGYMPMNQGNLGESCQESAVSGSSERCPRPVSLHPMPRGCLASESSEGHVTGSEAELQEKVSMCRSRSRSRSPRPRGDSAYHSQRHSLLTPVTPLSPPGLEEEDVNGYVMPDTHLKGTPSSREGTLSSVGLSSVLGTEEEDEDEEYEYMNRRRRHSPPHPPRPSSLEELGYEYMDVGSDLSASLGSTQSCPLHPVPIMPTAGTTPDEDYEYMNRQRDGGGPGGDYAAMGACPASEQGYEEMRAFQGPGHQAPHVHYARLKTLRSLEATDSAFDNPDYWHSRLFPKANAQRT

[10] = system: eIF-2-alpha kinase GCN2 (Homo sapiens), Q9P2K8 [S808G]; assay: Inhibition of wild-type human partial length GCN2 kinase domain 2 (R585 to T1018 residues) S808G mutant expressed in Escherichia coli BL21 assessed as residual activity at 1000 nM after 30 mins by Kinomescan method relative to control
[11] = target: Serine/threonine-protein kinase haspin (Homo sapiens) (UniProt Q8TF76); assay: Inhibition of wild-type human partial length HASPIN (I452 to K798 residues) expressed in HEK293 cells assessed as residual activity at 1000 nM after 30 mins by Kinomescan method relative to control; assay type: cell-based
[12] = target: Homeodomain-interacting protein kinase 1 (Homo sapiens) (UniProt Q86Z02); assay: Inhibition of wild-type human partial length HIPK1 (M146 to I555 residues) expressed in HEK293 cells assessed as residual activity at 1000 nM after 30 mins by Kinomescan method relative to control; assay type: cell-based
[13] = target: Leukocyte tyrosine kinase receptor (Homo sapiens) (UniProt P29376); assay: Inhibition of wild-type human partial length LTK (P422 to S744 residues) expressed in Escherichia coli BL21 assessed as residual activity at 1000 nM after 30 mins by Kinomescan method relative to control
Chain of Leukocyte tyrosine kinase receptor (Homo sapiens) (P29376 whole entry, the tested form may be a part): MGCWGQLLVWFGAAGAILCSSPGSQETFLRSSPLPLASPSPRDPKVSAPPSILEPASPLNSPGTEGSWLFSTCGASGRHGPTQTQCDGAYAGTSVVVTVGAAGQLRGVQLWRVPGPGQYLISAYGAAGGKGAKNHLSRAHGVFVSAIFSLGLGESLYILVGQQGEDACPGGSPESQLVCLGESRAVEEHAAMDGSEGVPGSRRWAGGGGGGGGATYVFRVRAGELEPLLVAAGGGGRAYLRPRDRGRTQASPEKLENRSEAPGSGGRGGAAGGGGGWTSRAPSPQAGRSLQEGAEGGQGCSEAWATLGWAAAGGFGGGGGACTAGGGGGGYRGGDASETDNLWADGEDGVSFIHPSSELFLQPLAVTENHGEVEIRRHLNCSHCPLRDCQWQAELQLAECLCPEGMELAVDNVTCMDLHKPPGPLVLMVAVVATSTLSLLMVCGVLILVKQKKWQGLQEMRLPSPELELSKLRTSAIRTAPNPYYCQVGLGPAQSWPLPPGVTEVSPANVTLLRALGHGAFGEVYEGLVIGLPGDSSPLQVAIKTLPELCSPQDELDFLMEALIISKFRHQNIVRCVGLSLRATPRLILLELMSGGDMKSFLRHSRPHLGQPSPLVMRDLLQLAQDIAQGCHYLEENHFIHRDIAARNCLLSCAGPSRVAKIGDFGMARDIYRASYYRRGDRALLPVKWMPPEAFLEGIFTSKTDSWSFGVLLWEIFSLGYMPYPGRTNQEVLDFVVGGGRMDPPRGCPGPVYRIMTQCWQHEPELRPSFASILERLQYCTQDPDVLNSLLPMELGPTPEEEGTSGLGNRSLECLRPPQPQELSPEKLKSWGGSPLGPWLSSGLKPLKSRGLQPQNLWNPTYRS

[14] = target: Mitogen-activated protein kinase kinase kinase 4 (Homo sapiens) (UniProt Q9Y6R4); assay: Inhibition of wild-type human partial length MAP3K4 (G1319 to E1608 residues) expressed in Escherichia coli BL21 assessed as residual activity at 1000 nM after 30 mins by Kinomescan method relative to control
[15] = target: Serine/threonine-protein kinase MRCK beta (Homo sapiens) (UniProt Q9Y5S2); assay: Inhibition of wild-type human partial length MRCKB (L56 to S417 residues) expressed in Escherichia coli BL21 assessed as residual activity at 1000 nM after 30 mins by Kinomescan method relative to control
[16] = target: Serine/threonine-protein kinase 3 (Homo sapiens) (UniProt Q13188); assay: Inhibition of wild-type human partial length MST2 (D17 to E318 residues) expressed in Escherichia coli BL21 assessed as residual activity at 1000 nM after 30 mins by Kinomescan method relative to control
Chain of Serine/threonine-protein kinase 3 (Homo sapiens) (Q13188 whole entry, the tested form may be a part): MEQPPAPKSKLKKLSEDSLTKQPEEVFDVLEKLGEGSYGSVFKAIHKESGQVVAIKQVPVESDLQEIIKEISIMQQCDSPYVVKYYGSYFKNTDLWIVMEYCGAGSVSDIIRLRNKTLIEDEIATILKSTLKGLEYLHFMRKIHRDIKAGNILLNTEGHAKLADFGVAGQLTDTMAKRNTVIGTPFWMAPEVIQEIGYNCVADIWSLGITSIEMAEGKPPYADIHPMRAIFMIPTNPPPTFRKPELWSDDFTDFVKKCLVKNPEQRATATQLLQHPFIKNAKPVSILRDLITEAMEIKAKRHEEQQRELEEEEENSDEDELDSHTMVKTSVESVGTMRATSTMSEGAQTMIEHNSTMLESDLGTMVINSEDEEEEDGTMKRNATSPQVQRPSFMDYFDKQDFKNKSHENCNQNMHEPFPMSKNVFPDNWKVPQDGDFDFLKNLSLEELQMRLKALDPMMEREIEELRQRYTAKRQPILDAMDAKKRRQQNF

[17] = target: Serine/threonine-protein kinase mTOR (Homo sapiens) (UniProt P42345); assay: Inhibition of wild-type human partial length MTOR (L1382 to W2549 residues) expressed in HEK293 cells assessed as residual activity at 1000 nM after 30 mins by Kinomescan method relative to control; assay type: cell-based
[18] = target: Mitogen-activated protein kinase 14 (Homo sapiens) (UniProt Q16539); assay: Inhibition of wild-type human full length p38-alpha (M1 to S360 residues) expressed in Escherichia coli BL21 assessed as residual activity at 1000 nM after 30 mins by Kinomescan method relative to control
[19] = target: STE20-like serine/threonine-protein kinase (Homo sapiens) (UniProt Q9H2G2); assay: Inhibition of wild-type human partial length SLK (S14 to A307 residues) expressed in Escherichia coli BL21 assessed as residual activity at 1000 nM after 30 mins by Kinomescan method relative to control
[20] = target: Non-receptor tyrosine-protein kinase TYK2 (Homo sapiens) (UniProt P29597); assay: Inhibition of wild-type human partial length TYK2 JH1 catalytic domain (V877 to C1187 residues) expressed in HEK293 cells assessed as residual activity at 1000 nM after 30 mins by Kinomescan method relative to control; assay type: cell-based
Chain of Non-receptor tyrosine-protein kinase TYK2 (Homo sapiens) (P29597 whole entry, the tested form may be a part): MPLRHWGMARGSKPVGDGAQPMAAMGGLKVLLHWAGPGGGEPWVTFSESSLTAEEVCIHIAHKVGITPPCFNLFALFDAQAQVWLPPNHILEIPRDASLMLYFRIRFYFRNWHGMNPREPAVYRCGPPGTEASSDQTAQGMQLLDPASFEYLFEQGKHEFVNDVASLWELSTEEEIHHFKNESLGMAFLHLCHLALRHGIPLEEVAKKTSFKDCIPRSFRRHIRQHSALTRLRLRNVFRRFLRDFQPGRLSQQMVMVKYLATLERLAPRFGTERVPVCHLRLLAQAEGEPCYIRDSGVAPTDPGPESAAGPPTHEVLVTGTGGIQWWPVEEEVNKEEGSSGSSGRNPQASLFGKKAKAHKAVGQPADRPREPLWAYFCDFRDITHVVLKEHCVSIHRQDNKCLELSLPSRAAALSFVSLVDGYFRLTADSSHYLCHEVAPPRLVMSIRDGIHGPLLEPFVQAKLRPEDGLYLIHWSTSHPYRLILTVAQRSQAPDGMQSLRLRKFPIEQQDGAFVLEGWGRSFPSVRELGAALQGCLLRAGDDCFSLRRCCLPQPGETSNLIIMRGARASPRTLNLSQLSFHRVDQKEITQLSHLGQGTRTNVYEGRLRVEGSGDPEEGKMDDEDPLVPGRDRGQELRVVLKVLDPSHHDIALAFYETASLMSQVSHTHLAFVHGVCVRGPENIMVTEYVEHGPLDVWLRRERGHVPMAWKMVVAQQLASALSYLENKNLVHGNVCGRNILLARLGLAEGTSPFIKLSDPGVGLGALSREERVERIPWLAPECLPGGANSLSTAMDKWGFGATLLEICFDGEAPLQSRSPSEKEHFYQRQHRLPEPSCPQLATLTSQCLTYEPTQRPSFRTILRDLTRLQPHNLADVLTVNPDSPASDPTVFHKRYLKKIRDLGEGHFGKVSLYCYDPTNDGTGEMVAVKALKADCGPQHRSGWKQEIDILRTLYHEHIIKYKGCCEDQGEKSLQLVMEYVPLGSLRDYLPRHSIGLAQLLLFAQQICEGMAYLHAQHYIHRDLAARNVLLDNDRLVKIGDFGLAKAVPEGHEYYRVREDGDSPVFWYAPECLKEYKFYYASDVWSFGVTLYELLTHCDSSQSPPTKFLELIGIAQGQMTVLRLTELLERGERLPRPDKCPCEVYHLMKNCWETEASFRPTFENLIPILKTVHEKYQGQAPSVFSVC

[21] = target: Tyrosine-protein kinase receptor TYRO3 (Homo sapiens) (UniProt Q06418); assay: Inhibition of wild-type human partial length TYRO3 (S497 to T814 residues) expressed in Escherichia coli BL21 assessed as residual activity at 1000 nM after 30 mins by Kinomescan method relative to control

Q: `COc1cc(OC)c(Cl)c(N2Cc3cnc(Nc4ccc(F)cc4)nc3N(C3CCN(C(=O)/C=C/CN(C)C)CC3)C2=O)c1Cl` was tested. Which Activity [1] did it give?
A: 38%

Q: What about the Activity [2] of the same compound?
A: 100%

Q: What about the Activity [3] of the same compound?
A: 100%

Q: And the Activity [4]?
A: 100%

Q: What about the Activity [5] of the same compound?
A: 100%

Q: What about the Activity [6] of the same compound?
A: 7%

Q: And the Activity [7]?
A: 96%

Q: What about the Activity [8] of the same compound?
A: 96%

Q: And the Activity [9]?
A: 100%

Q: What about the Activity [10] of the same compound?
A: 46%

Q: What about the Activity [11] of the same compound?
A: 61%

Q: What about the Activity [12] of the same compound?
A: 100%

Q: What about the Activity [13] of the same compound?
A: 95%

Q: What about the Activity [14] of the same compound?
A: 46%

Q: What about the Activity [15] of the same compound?
A: 100%

Q: And the Activity [16]?
A: 64%

Q: And the Activity [17]?
A: 93%

Q: What about the Activity [18] of the same compound?
A: 98%

Q: And the Activity [19]?
A: 100%

Q: And the Activity [20]?
A: 83%

Q: And the Activity [21]?
A: 57%
